Data on 2 compounds can be found in ChEMBL document CHEMBL1154044, “5-Nitro-2-furyl derivative actives against Trypanosoma cruzi: preliminary in vivo studies” (Eur J Med Chem, 2009).

Series [1] concerns Mus musculus. Briefly: Toxicity in CD1 mouse lung at 450 mg/kg, po after 3 days by histological study. Format: organism-based. Details: dose 450 mg/kg, route oral. The settings on record: in vivo, 72 h. The gist of the method:
(§1)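 Healthy female CD1 mice (20–22 g), 5–7 per group, given a single oral (intragastric) or i.p. dose in saline:Tween 80 (4:1) vehicle. Sacrificed on day 3 after ether anaesthesia. Organs fixed in 10% aqueous formalin for histology. Scored against untreated animals from no change to +++ (many changes).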

The subject of series [2] is Mus musculus. Briefly: Toxicity in CD1 mouse assessed as increase in weight respect to day zero at 300 mg/kg, ip after 3 days. Particulars: in vivo, 72 h. Also on record: dose 300 mg/kg, route intraperitoneal. Format: organism-based. The gist of the method:
(§2)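 Healthy 2-month-old female CD1 mice (20–22 g, 5–7 per group) received one dose. Oral doses of 450 or 300 mg/kg were given by intragastric syringe; i.p. doses of 300 or 150 mg/kg by injection. Drugs were suspended in saline:Tween 80 (4:1), and a vehicle-only control was included. Mice were weighed and observed daily for 3 days. Weight change is expressed as percent relative to day zero.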

The subject of series [3] is Mus musculus. Briefly: Toxicity in CD1 mouse heart at 450 mg/kg, po after 3 days by histological study. Format: organism-based. Also on record: dose 450 mg/kg, route oral. Particulars: in vivo, 72 h. The gist of the method:
as §1

The subject of series [4] is Mus musculus. Briefly: Toxicity in CD1 mouse assessed as hematocrite level at 300 mg/kg, ip after 3 days. The settings on record: in vivo, 72 h. Also on record: dose 300 mg/kg, route intraperitoneal. Format: organism-based. The gist of the method: (§3)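 Healthy female CD1 mice (5–7 per group) received a single oral dose of 450 mg/kg or an i.p. dose of 300 mg/kg, with vehicle controls. On day 3 they were sacrificed under ether anaesthesia. Blood was drawn from the subclavian artery and kept at 0 °C in EDTA or heparin. Leukocytes, haemoglobin, haematocrit, GPT and GOT were measured within 24 h and compared with normal ranges.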

The subject of series [5] is Mus musculus. Briefly: Toxicity in CD1 mouse assessed as hematocrite level at 450 mg/kg, po after 3 days. Format: organism-based. Also on record: dose 450 mg/kg, route oral. The settings on record: in vivo, 72 h. The gist of the method:
as §3

In series [6] the test system is Mus musculus. Briefly: Toxicity in CD1 mouse intestine at 300 mg/kg, ip after 3 days by histological study. Format: organism-based. Also on record: dose 300 mg/kg, route intraperitoneal. Particulars: in vivo, 72 h. The gist of the method: as §1
In series [7] the test system is Mus musculus. Briefly: Toxicity in CD1 mouse assessed as decrease in weight respect to day zero at 450 mg/kg, po after 3 days. Format: organism-based. Also on record: dose 450 mg/kg, route oral; scale not given: the % may be the effect or the level left. The settings on record: in vivo, 72 h. The gist of the method:
as §2

In series [8] the test system is Mus musculus. Briefly: Toxicity in CD1 mouse assessed as leukocyte level at 300 mg/kg, ip after 3 days. Format: organism-based. Details: dose 300 mg/kg, route intraperitoneal. Particulars: in vivo, 72 h. The gist of the method:
as §3

The test system of series [9] is Mus musculus. Briefly: Toxicity in CD1 mouse liver at 450 mg/kg, po after 3 days by histological study. Also on record: dose 450 mg/kg, route oral. Format: organism-based. The settings on record: in vivo, 72 h. The gist of the method:
as §1

Series [10] has as its system Mus musculus. Briefly: Toxicity in CD1 mouse assessed as glutamic-oxalacetate transaminase level at 450 mg/kg, po after 3 days. Format: organism-based. Also on record: dose 450 mg/kg, route oral. The settings on record: in vivo, 72 h. The gist of the method: as §3
In series [11] the test system is Mus musculus. Briefly: Toxicity in CD1 mouse brain at 450 mg/kg, po after 3 days by histological study. Format: organism-based. Also on record: dose 450 mg/kg, route oral. The settings on record: in vivo, 72 h. The gist of the method: as §1
Series [12] deals with Mus musculus. Briefly: Toxicity in CD1 mouse lung at 300 mg/kg, ip after 3 days by histological study. Format: organism-based. Details: dose 300 mg/kg, route intraperitoneal. The settings on record: in vivo, 72 h. The gist of the method: as §1
Series [13] concerns Mus musculus. Briefly: Toxicity in CD1 mouse kidney at 300 mg/kg, ip after 3 days by histological study. Format: organism-based. Details: dose 300 mg/kg, route intraperitoneal. The settings on record: in vivo, 72 h. The gist of the method:
as §1

The subject of series [14] is Mus musculus. Briefly: Toxicity in CD1 mouse brain at 300 mg/kg, ip after 3 days by histological study. Format: organism-based. Also on record: dose 300 mg/kg, route intraperitoneal. The settings on record: in vivo, 72 h. The gist of the method:
as §1

Series [15] relates to Mus musculus. Briefly: Toxicity in CD1 mouse assessed as haemoglobin level at 300 mg/kg, ip after 3 days. Format: organism-based. Details: dose 300 mg/kg, route intraperitoneal. Particulars: in vivo, 72 h. The gist of the method:
as §3

In series [16] the test system is Mus musculus. Briefly: Toxicity in CD1 mouse liver at 300 mg/kg, ip after 3 days by histological study. Particulars: in vivo, 72 h. Details: dose 300 mg/kg, route intraperitoneal. Format: organism-based. The gist of the method: as §1
Series [17] relates to Mus musculus. Briefly: Toxicity in CD1 mouse heart at 300 mg/kg, ip after 3 days by histological study. Format: organism-based. Details: dose 300 mg/kg, route intraperitoneal. The settings on record: in vivo, 72 h. The gist of the method:
as §1

The subject of series [18] is Trypanosoma cruzi. Briefly: Growth inhibition of Trypanosoma cruzi Tulahuen 2 epimastigote at 5 uM after 5 days. Also on record: Activity: scale not given: the % may be the effect or the level left. Format: functional.
The subject of series [19] is Mus musculus. Briefly: Toxicity in CD1 mouse intestine at 450 mg/kg, po after 3 days by histological study. Details: dose 450 mg/kg, route oral. The settings on record: in vivo, 72 h. Format: organism-based. The gist of the method: as §1
Series [20] deals with Mus musculus. Briefly: Toxicity in CD1 mouse assessed as glutamic-pyruvate transaminase level at 450 mg/kg, po after 3 days. Also on record: dose 450 mg/kg, route oral. Format: organism-based. The settings on record: in vivo, 72 h. The gist of the method:
as §3

The test system of series [21] is Mus musculus. Briefly: Toxicity in CD1 mouse assessed as haemoglobin level at 450 mg/kg, po after 3 days. Format: organism-based. Also on record: dose 450 mg/kg, route oral. Particulars: in vivo, 72 h. The gist of the method: as §3
The subject of series [22] is Mus musculus. Briefly: Toxicity in CD1 mouse kidney at 450 mg/kg, po after 3 days by histological study. Format: organism-based. Details: dose 450 mg/kg, route oral. Particulars: in vivo, 72 h. The gist of the method: as §1
Series [23] has as its system Mus musculus. Briefly: Toxicity in CD1 mouse assessed as leukocyte level at 450 mg/kg, po after 3 days. Format: organism-based. Also on record: dose 450 mg/kg, route oral. The settings on record: in vivo, 72 h. The gist of the method: as §3
Series [24] relates to Mus musculus. Briefly: Toxicity in CD1 mouse assessed as increase in weight respect to day zero at 450 mg/kg, po after 3 days. Particulars: in vivo, 72 h.
Series [25] deals with Mus musculus. Briefly: Toxicity in CD1 mouse assessed as glutamic-oxalacetate transaminase level at 300 mg/kg, ip after 3 days. Format: organism-based. Particulars: in vivo, 72 h. Details: dose 300 mg/kg, route intraperitoneal. The gist of the method:
as §3

Series [26] concerns Mus musculus. Briefly: Toxicity in CD1 mouse assessed as glutamic-pyruvate transaminase level at 300 mg/kg, ip after 3 days. Format: organism-based. Details: dose 300 mg/kg, route intraperitoneal. Particulars: in vivo, 72 h. The gist of the method:
as §3

Series [27] has as its system Mus musculus. Briefly: Toxicity in CD1 mouse assessed as survival at 450 mg/kg, po after 3 days. Format: organism-based. Details: dose 450 mg/kg, route oral. The settings on record: in vivo, 72 h. The gist of the method: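 Healthy 2-month-old female CD1 mice (20–22 g), groups of 5–7, given one oral dose by intragastric syringe or one i.p. injection. Compound suspended in saline:Tween 80 (4:1) with sonication just before dosing; vehicle-treated controls included. Weighed and observed daily over 3 days for skin, physical aspect, activity and faeces; survival recorded at day 3.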

Structures are written as SMILES.

On to `CCCCCCCCOC(=O)N/N=C/c1ccc([N+](=O)[O-])o1`, for which the Activity result is on record as “Non-toxic” in series [1]; 4% in [2]; “Non-toxic” in series [3]; 43.6% in series [4]; 36.4% in [5]; “Non-toxic” in series [6]. Moreover, the Activity was 11% in [7]; 5300 µL⁻¹ in series [8]; “Toxic” in [9]; 119 IU/L in series [10]; “Non-toxic” in series [11]; “Non-toxic” in series [12]. For the same compound, the Activity entry in series [13] was “Non-toxic”; in [14], “Non-toxic”; in series [15], 13.8 g/dL; in series [16], “Toxic”; in series [17] it was “Non-toxic”; in series [18] it was 84%. Moreover, the Activity entry in series [19] was “Non-toxic”; in series [20] it was 30 IU/L; in series [21], 11.9 g/dL; in series [22], “Non-toxic”; in [23], 6600 µL⁻¹.
Regarding `CCCCCCCCOC(=O)N/N=C/C=C/c1ccc([N+](=O)[O-])o1`, the Activity was 2% in series [24]; “Non-toxic” in series [1]; 1% in series [2]; “Non-toxic” in [3]; “Non-toxic” in series [6]; 10600 µL⁻¹ in series [8]. The Activity entry is given as “Toxic” in series [9]; 57 IU/L in series [25]; 84 IU/L in [10]; “Non-toxic” in series [11]; “Non-toxic” in [12]; “Non-toxic” in series [13]. Besides, the Activity result in [14] was “Non-toxic”; in series [26] it was 50.7 IU/L; in series [15] it was 13.4 g/dL; in [16], “Toxic”; in [17], “Non-toxic”; in series [19], “Non-toxic”. In addition, the Activity result in [27] was “Non-toxic”; in [20], 70.2 IU/L; in [21], 13.9 g/dL; in [22], “Toxic”; in series [23] it was 7750 µL⁻¹. Besides, in series [18] (Trypanosoma cruzi, Tulahuen 2, 120 h, read-out: GI), the inhibition of growth at 5 µM came out at 92%.
